Assay outcomes (PubChem BioAssay)
Sampled rows, rich in hits. Any-hit rate of the full collection: about 4.5%.
TAAR1 agonist = human TAAR1 agonism | activation, % at 3 µM | CHO RD-HGA16 TAAR1, Fluo-8 calcium fluorescence; vehicle wells 0%, saturating PEA agonist 100% | Q96RJ0 | AID 624467 | actives 0.99% (n = 360,000);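 active = activation above the mean activation of all test compounds in the run plus 3 SD, cut at about 38% in these data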
Target sequence (Q96RJ0 whole entry, looked up): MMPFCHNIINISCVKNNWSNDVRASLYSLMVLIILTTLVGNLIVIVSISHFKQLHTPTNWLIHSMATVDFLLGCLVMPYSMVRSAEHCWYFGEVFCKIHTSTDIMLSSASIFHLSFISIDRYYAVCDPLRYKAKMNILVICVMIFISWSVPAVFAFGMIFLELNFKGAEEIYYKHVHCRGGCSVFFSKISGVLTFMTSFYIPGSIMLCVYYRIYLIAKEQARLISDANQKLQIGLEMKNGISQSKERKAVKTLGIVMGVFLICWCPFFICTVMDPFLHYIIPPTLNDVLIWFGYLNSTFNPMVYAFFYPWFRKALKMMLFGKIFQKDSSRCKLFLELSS
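System: CHO-derived RD-HGA16 cells with stable Gα16 and human TAAR1 / Times: 17-24 h plating, Fluo-8 75 min 37 °C, 30 min RT / Technique: calcium-sensitive Fluo-8 signal, excitation 470-495, emission 515-575 nm / Measure: % activation relative to PEA EC100 response / Benchmarks: DMSO and PEA EC100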
TAAR1 antag = human TAAR1 antagonism; actives 1.5% (n = 360,000); inhibition, % at 3 µM; CHO RD-HGA16 TAAR1, Fluo-8 calcium fluorescence, antagonist;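 active = inhibition above a per-plate cutoff, the mean inhibition of test compounds on that plate plus 3 SD, cut at about 49% in these data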
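Test system – hTAAR1-expressing CHO RD-HGA16 cells, Gα16-coupled · Reagent – β-PEA at EC80 concentration, post-compound challenge · Compound dosing – 3 µM, single point · Timing – 140 s kinetic read after compound, 140 s after agonist · Detection – Fluo-8 intracellular calcium dye fluorescence, real-time kinetic reads · Control set – DMSO and EC80 PEA controls · Repeats – n of 1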
OX1R antag-1 = antagonists of human orexin 1 receptor; CHO/OX1R cells, Fluo-8 calcium fluorescence, orexin A; O43613; inhibition, % at 5 µM; actives 0.43% (n = 330,000);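 active = inhibition above its plate's threshold, mean inhibition of all tested compounds on the plate plus 3 SD, cut at about 37% in these data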
GPR7 antag = human neuropeptides B/W receptor 1 antagonism | inhibition, % at 4.4 µM | P48145 | actives 1.1% (n = 290,000) | GPR7-expressing cells, fluorescence antagonist assay; in the data active = inhibition above about 16%, passing the limit was not always enough;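 also: cells stimulated with the agonist NPW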
Target sequence (P48145 whole entry, looked up): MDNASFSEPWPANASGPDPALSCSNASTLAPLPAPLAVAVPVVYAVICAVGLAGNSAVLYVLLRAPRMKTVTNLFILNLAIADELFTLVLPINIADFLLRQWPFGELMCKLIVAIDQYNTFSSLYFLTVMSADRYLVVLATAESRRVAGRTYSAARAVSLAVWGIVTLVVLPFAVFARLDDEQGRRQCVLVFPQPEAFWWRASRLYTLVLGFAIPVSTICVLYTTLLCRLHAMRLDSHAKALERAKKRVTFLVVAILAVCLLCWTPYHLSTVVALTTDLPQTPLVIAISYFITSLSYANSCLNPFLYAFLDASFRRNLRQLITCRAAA
OX1R antag-2 = blocks the human orexin 1 receptor; inhibition, % at 6.6 µM; OX1R-expressing cells, FRET antagonist read-out; O43613; AID 485270; actives 1.8% (n = 330,000); in the data active = inhibition mostly above about 38%, no sharp cut-off; inactive = mostly below about 40%
CHO parental Ca = counter-screen: ATP calcium response change in parental CHO cells; parental CHO-K1, ATP-induced calcium, Fluo-8 fluorescence; inhibition, % at 5.6 µM; actives 0.63% (n = 330,000); AID 463079;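 active = inhibition above that plate's mean sample inhibition plus 3 SD, cut at about 26% in these data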
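Test system: parental CHO cells; detection: calcium-sensitive Fluo-8 fluorescence; evaluation: percent inhibition of calcium signal; also added: ATP as calcium-mobilizing challenge; repeats: one well per compound; control set: ATP-challenged DMSO wells low, unchallenged DMSO wells high; compound: single nominal dose of 5.6 µM per compound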
GPR7 antag conf = human GPR7 antagonism, confirmation assay. shares compounds with GPR7 antag. GPR7-expressing cells, calcium fluorescence antagonist mode. inhibition, % at 4.4 µM. actives 52% (n = 2,400); in the data active = inhibition above about 24%;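 also: stimulated with the GPR7 agonist NPW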
MCHR1 antag = counter-screen for GPR7 antagonists: antagonists of human MCHR1; shares compounds with GPR7 antag; MCHR1-expressing cells, fluorescence antagonist assay; inhibition, % at 4.4 µM; actives 62% (n = 2,400); in the data active = inhibition above about 22%
Large screens that a line does not name were inactive (follow-up assays come after a bar, where shown).

COc1cc(NC(=O)CSc2nnnn2C2CCCC2)cc(OC)c1	none
Cc1ccc(C(=O)c2c3ccc([N+](=O)[O-])cc3[n+]([O-])n2CCCN)cc1	none (no result: GPR7 antag)
Cc1cccc(Nc2ccccc2C(=O)OCC(=O)NCc2ccco2)c1C	none
CC1CCCCC1NC(=O)COC(=O)COc1ccccc1F (stereo unspecified)	none (no result: GPR7 antag)
COc1ccc([C@@H]2CC=C(C(=O)O)[C@H](c3ccc(F)cc3)N2S(=O)(=O)c2ccccc2C)cc1	none (no result: GPR7 antag)
COc1ccc(OC)c(C(c2nnnn2C2CCCC2)N2CCN(c3ccccc3)CC2)c1 (stereo unspecified)	GPR7 antag 31 | GPR7 antag conf 24 | MCHR1 antag 41
CC(C)C(=O)C1=Cc2cc([N+](=O)[O-])ccc2OC1N1CCOCC1 (stereo unspecified)	none (no result: OX1R antag-1, OX1R antag-2, CHO parental Ca)
O=C(NC(NC(=S)Nc1ccccc1)C(Cl)(Cl)Cl)c1cccc(Cl)c1 (stereo unspecified)	GPR7 antag 33.6 | GPR7 antag conf 47.0 | MCHR1 antag 54.3
COc1ccc(S(=O)(=O)N2CCCC(C(=O)N3CCOCC3)C2)cc1OC (stereo unspecified)	none
CCCCNc1nc2ccccc2n1CC(=O)Nc1c(C)cccc1CC	GPR7 antag 33 | GPR7 antag conf 32 | MCHR1 antag inactive
CCC(=O)N(C)/C=C1\Sc2ccccc2C1=O	none
CC(=O)c1ccc(S(=O)(=O)N2CCN(C(=O)CSc3ccc(C)c(C)c3)CC2)cc1	GPR7 antag 35 | GPR7 antag conf inactive | MCHR1 antag inactive
COc1ccc(C(=O)NCc2ccc3c(c2)cc(C)n3C)cc1	GPR7 antag 23 | GPR7 antag conf inactive | MCHR1 antag inactive
COCCN=C1N[C@@H](c2cccc(C(F)(F)F)c2)C(C(=O)OC)=C(C)N1Cc1ccccc1	none (no result: GPR7 antag) | MCHR1 antag inactive
Cc1ccc(NC2SC(=O)N(Cc3cccc(C(=O)O)c3)C2=O)cc1 (stereo unspecified)	GPR7 antag 29.2 | GPR7 antag conf inactive | MCHR1 antag inactive
C[C@H]1Cn2cnc(C(=O)N3CCN(c4ccccc4)CC3)c2C(=O)N1	none (no result: OX1R antag-1, GPR7 antag, OX1R antag-2, CHO parental Ca)
CCN(CC)c1nc(Nc2ccccc2)nc(Oc2ccc(=O)n(C)n2)n1	GPR7 antag 23.3 | GPR7 antag conf inactive | MCHR1 antag inactive
CC(C)c1c(C(=O)N/N=C/c2ccc(OCc3ccc(F)cc3)cc2)nnn1-c1nonc1N	none
CC(=O)Nc1ccc(Nc2cc(N(C)C)c3nonc3c2[N+](=O)[O-])cc1	none (no result: OX1R antag-1, OX1R antag-2, CHO parental Ca)
C[C@H]1C(C(=O)N(C)C2CCCCC2)=Cc2c(n(-c3ccc(F)cc3)c(=O)n2CCCOc2ccccc2)C=C1c1ccccc1	none (no result: OX1R antag-1, GPR7 antag, OX1R antag-2, CHO parental Ca)
O=C1c2ccccc2C(c2nnnn2Cc2ccccc2)N1Cc1ccc(F)cc1 (stereo unspecified)	none (no result: OX1R antag-1, GPR7 antag, OX1R antag-2, CHO parental Ca)
CCOc1cc(CNC2CCCC2)cc(Cl)c1OCc1ccccc1	TAAR1 agonist 58, GPR7 antag 26 | GPR7 antag conf 40 | MCHR1 antag 30
Cc1cc(OCC(=O)NCCCN2CCOCC2)c2c(C)c(C)c(=O)oc2c1	none
CC(C)(Cc1ccc(O)cc1)NC(=O)CC(=O)N/N=C/c1ccc([N+](=O)[O-])cc1	none
CC(C)c1ccc(NC(=O)C(c2ccc3c(c2)OCO3)N2CCC3(CC2)OCCO3)cc1 (stereo unspecified)	none
CCOC(=O)N/N=C/c1cn(CCCOc2ccccc2)c2ccccc12	GPR7 antag 27.4 | GPR7 antag conf inactive | MCHR1 antag 43.6
CCc1ccc(Nc2n[n+](-c3ccccc3)c(-c3c(Cl)cccc3Cl)s2)cc1	TAAR1 agonist 58.5, TAAR1 antag 91.5, OX1R antag-1 103.2, GPR7 antag 44.8, CHO parental Ca 92.5 | GPR7 antag conf 59.8 | MCHR1 antag 73.1
COc1ccccc1-c1noc(CCC(=O)Nc2cc(C(F)(F)F)ccc2Cl)n1	GPR7 antag 23.3 | GPR7 antag conf inactive | MCHR1 antag 32.2
COc1ccc(C(CCNCc2ccc(OC)c(OC)c2)c2ccc(F)cc2)cc1 (stereo unspecified)	GPR7 antag 31 | GPR7 antag conf 52 | MCHR1 antag 80
O=C(O)c1cccc(N2C(=O)c3ccc(Oc4ccc(Cl)cc4)cc3C2=O)c1	none
CCC(=O)c1cn(CC(=O)Nc2ccccc2Cl)c2ccccc12	GPR7 antag 26.0 | GPR7 antag conf inactive | MCHR1 antag inactive
CC(=O)Nc1ccc(C(=O)OCCC(C)C)cc1	GPR7 antag 24.7 | GPR7 antag conf inactive | MCHR1 antag inactive
c1ccc(-c2csc3ncnc(NCC4COc5ccccc5O4)c23)cc1 (stereo unspecified)	GPR7 antag 50, CHO parental Ca 79 | GPR7 antag conf 54 | MCHR1 antag 63
CCCCC(OC(=O)CN1C(=O)COc2ccccc21)C(=O)NC1CCCCC1 (stereo unspecified)	GPR7 antag 30.8 | GPR7 antag conf 38.4 | MCHR1 antag 24.1
Nc1ncnc2c1ncn2[C@@H]1O[C@H](C(=O)N[C@@H](CCc2ccccc2)C(=O)N2CCN(CC(=O)N3CCCC3)CC2)[C@@H](O)[C@H]1O	none (no result: OX1R antag-1, GPR7 antag, OX1R antag-2, CHO parental Ca)
CCN(CC)S(=O)(=O)c1cc(C(=O)OC)ccc1Cl	GPR7 antag 36.8 | GPR7 antag conf inactive | MCHR1 antag inactive
Cc1ccc(S(=O)(=O)Nc2ccc3cc([N+](=O)[O-])ccc3c2[N+](=O)[O-])cc1	none (no result: OX1R antag-1, GPR7 antag, OX1R antag-2, CHO parental Ca)
COc1ccc(C(CNC(=O)c2ccc(S(=O)(=O)Nc3ccc(F)cc3)cc2)N(C)C)cc1 (stereo unspecified)	TAAR1 agonist 45.1, GPR7 antag 54.3 | GPR7 antag conf 50.8 | MCHR1 antag 49.0
O=C(COC(=O)c1ccc[nH]c1=O)NC1CCCc2ccccc21 (stereo unspecified)	none
COc1cccc(-c2cnc(C(O)c3cc(C)ccc3C)[nH]2)c1 (stereo unspecified)	none (no result: OX1R antag-1, GPR7 antag, OX1R antag-2, CHO parental Ca)
CC(=O)Nc1cc2nc3ccccc3oc-2cc1=O	none (no result: OX1R antag-1, GPR7 antag, OX1R antag-2, CHO parental Ca)
O=P(OC1CCCCC1)(OC1CCCCC1)C(Nc1ccccc1)c1cccnc1 (stereo unspecified)	GPR7 antag 32 | GPR7 antag conf 31 | MCHR1 antag 39
CCC(C)c1ccccc1NC(=O)C(C)OC(=O)c1ccco1 (stereo unspecified)	none (no result: GPR7 antag)
CCCCCCOC(=O)C[N+](C)(C)CCOC1CC2CCC1(C)C2(C)C (stereo unspecified)	GPR7 antag 31.5 | GPR7 antag conf 65.3 | MCHR1 antag 62.9
COC(=O)c1ccc(-c2ccc(/C=N/NC(=O)CC3(C)OCCCO3)o2)cc1	GPR7 antag 23.9 | GPR7 antag conf inactive | MCHR1 antag inactive
COCCNC(=O)C(c1ccc(O)cc1)N(Cc1ccccc1)C(=O)CCC(=O)Nc1ccccn1 (stereo unspecified)	none
